Key:
[1] = system: Rattus norvegicus; experiment: Evaluated for blood pressure lowering activity in the conscious spontaneously hypertensive rats (SHR) (time to peak (h)) at a dose of 10 mg/kg; format: functional
Summary of the method: (§1)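 Conscious adult male SHR in restrainers at 32 °C, with tail-cuff and pulse-transducer SBP recording. Groups of 4–6 got a single gavage dose in 0.5% methylcellulose or vehicle alone. SBP was sampled at 0.5, 1, 2, 3 and 4 h post-dose, and the time (h) at which the peak SBP change occurred was recorded.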

[2] = system: Rattus norvegicus; experiment: Evaluated for blood pressure lowering activity in spontaneously hypertensive rats (maximum change of systolic blood pressure (SBP)) at a dose of 10 mg/kg; format: functional, Artery
Summary of the method: (§2)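 Adult male SHR, conscious, restrained in a chamber at 32 °C. SBP measured indirectly by tail cuff with a pneumatic pulse transducer. After baseline, groups of 4–6 received a single oral gavage dose or vehicle (0.5% methylcellulose). SBP was read at 0.5, 1, 2, 3 and 4 h, and the maximum SBP change ± SEM was reported against the vehicle effect.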

[3] = system: Rattus norvegicus; experiment: Time to peak fall in systolic blood pressure in spontaneously hypertensive rats after oral administration of 10 mg/kg of the compound
[4] = system: Rattus norvegicus; experiment: Evaluated for blood pressure lowering activity in spontaneously hypertensive rats (maximum change of systolic blood pressure (SBP)) at a dose of 1.25 mg/kg; format: functional, Artery; summary of the method: as §2
[5] = system: Rattus norvegicus; experiment: Time to peak fall in systolic blood pressure in spontaneously hypertensive rats after oral administration of 1.25 mg/kg of the compound
[6] = system: Rattus norvegicus; experiment: Evaluated for blood pressure lowering activity in the conscious spontaneously hypertensive rats (SHR) (time to peak (h)) at a dose of 2.5 mg/kg; format: functional; summary of the method: as §1
[7] = system: Rattus norvegicus; experiment: Evaluated for blood pressure lowering activity in spontaneously hypertensive rats (maximum change of systolic blood pressure (SBP)) at a dose of 2.5 mg/kg; format: functional, Artery; summary of the method: as §2
[8] = system: Rattus norvegicus; experiment: Time to reach peak blood pressure lowering effect in spontaneously hypertensive rats after oral administration of 20 mg/kg of the compound
[9] = system: Rattus norvegicus; experiment: Evaluated for blood pressure lowering activity in spontaneously hypertensive rats (maximum change of systolic blood pressure (SBP)) at a dose of 20 mg/kg; format: functional, Artery; summary of the method: as §2
[10] = system: Rattus norvegicus; experiment: Intravenous dose required to produce a 50% inhibition of the phenylephrine pressor response in the spontaneously hypertensive rats; format: functional
Summary of the method: (§3)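 Adult male SHR, anesthetized and bilaterally vagotomized. A carotid artery was cannulated for mean arterial pressure and a jugular vein for iv dosing. Phenylephrine pressor responses were measured before and after antagonist. The iv dose (μg/kg) giving 50% inhibition of the pressor response (ED50) was reported with fiducial limits.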

[11] = organism: Rattus norvegicus; experiment: Peroral dose required to produce a 50 mmHg drop in systolic blood pressure (SBP) in the spontaneously hypertensive rats; format: functional; conditions: Artery, po
Summary of the method: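 Adult male SHR, conscious, tail-cuff indirect SBP at 32 °C. Groups of 4–6 were given single oral gavage doses of 0.5–20 mg/kg in 0.5% methylcellulose, with SBP followed over 4 h. The dose giving a 50 mmHg SBP fall (ED50SBP, mg/kg po) was calculated by regression analysis with 95% fiducial limits; n = animals tested.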

[12] = system: Canis familiaris; experiment: Intravenous dose required to produce a 20-fold rightward shift in the phenylephrine dose-response curve in the dog; format: functional, Canis lupus familiaris
Summary of the method: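 Mongrel dogs, anesthetized and bilaterally vagotomized. Mean arterial pressure was recorded via carotid cannula, and drug was given iv through the jugular vein. Phenylephrine dose–response curves were run before and after antagonist. The iv dose (μg/kg) producing a 20-fold rightward shift (DR20) was calculated; n = animals tested.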

[13] = system: Rattus norvegicus; experiment: Time to peak fall in systolic blood pressure in spontaneously hypertensive rats after oral administration of 0.5 mg/kg of the compound
[14] = system: Rattus norvegicus; experiment: Evaluated for blood pressure lowering activity in spontaneously hypertensive rats (maximum change of systolic blood pressure (SBP)) at a dose of 0.5 mg/kg; format: functional, Artery; summary of the method: as §2
[15] = system: Rattus norvegicus; experiment: Evaluated for blood pressure lowering activity in the conscious spontaneously hypertensive rats (SHR) (time to peak (h)) at a dose of 1.25 mg/kg; format: functional; summary of the method: as §1
[16] = system: Rattus norvegicus; experiment: Evaluated for blood pressure lowering activity in the conscious spontaneously hypertensive rats (SHR) (time to peak (h)) at a dose of 5 mg/kg; format: functional; summary of the method: as §1
[17] = system: Rattus norvegicus; experiment: Evaluated for blood pressure lowering activity in spontaneously hypertensive rats (maximum change of systolic blood pressure (SBP)) at a dose of 5 mg/kg; format: functional, Artery; summary of the method: as §2
[18] = system: Rattus norvegicus; experiment: Intravenous dose required to produce 50% inhibition of the phenylephrine pressor response in the spontaneously hypertensive rats; format: functional; summary of the method: as §3
[19] = system: Rattus norvegicus; experiment: Time to reach peak blood pressure lowering effect in spontaneously hypertensive rats after oral administration of 2.5 mg/kg of the compound

## CCCCCCCCn1c(=O)n(CCN2CCN(c3ccccc3OC)CC2)c(=O)c2cscc21
[1]
  Time: 2 h
[2]
  Delta SBP: -54 mmHg

## CCOC(=O)CCCn1c(=O)n(CCN2CCN(c3ccccc3OC)CC2)c(=O)c2cscc21
[3]
  Time: 0.5 h
[2]
  Delta SBP: -87 mmHg

## COc1ccccc1N1CCN(CCn2c(=O)c3sccc3n(C)c2=O)CC1
[4]
  Delta SBP: -56 mmHg
[5]
  Time: 0.5 h

## COc1ccccc1N1CCN(CCn2c(=O)c3ccsc3n(C)c2=O)CC1
[4]
  Delta SBP: -28 mmHg
[5]
  Time: 0.5 h

## COc1ccc(C(=O)n2c(=O)n(CCN3CCN(c4ccccc4OC)CC3)c(=O)c3cscc32)cc1
[6]
  Time: 2 h
[7]
  Delta SBP: -59 mmHg

## COc1ccccc1N1CCN(CCn2c(=O)[nH]c3sc(Cl)cc3c2=O)CC1
[4]
  Delta SBP: -25 mmHg
[5]
  Time: 0.5 h

## COc1ccc(N2CCN(CCn3c(=O)[nH]c4sccc4c3=O)CC2)cc1
[3]
  Time: 0.5 h
[2]
  Delta SBP: -40 mmHg

## Cc1ccccc1N1CCN(CCn2c(=O)[nH]c3ccsc3c2=O)CC1
[4]
  Delta SBP: -33 mmHg
[5]
  Time: 1 h

## COc1ccccc1N1CCN(CCn2c(=O)[nH]c3sc(C)c(C)c3c2=O)CC1
[8]
  Time: 1 h
[9]
  Delta SBP: -50 mmHg

## O=c1[nH]c2sccc2c(=O)n1CCN1CCN(c2ccccc2Cl)CC1
[3]
  Time: 2 h
[2]
  Delta SBP: -43 mmHg

## COc1ccccc1N1CCN(CCn2c(=O)c3sccc3n(C(=O)C(C)(C)C)c2=O)CC1
[6]
  Time: 0.5 h
[7]
  Delta SBP: -62 mmHg

## COc1ccccc1N1CCN(CCCn2c(=O)[nH]c3ccsc3c2=O)CC1
[3]
  Time: 0.5 h
[2]
  Delta SBP: -43 mmHg

## COC(=O)CCn1c(=O)n(CCN2CCN(c3ccccc3OC)CC2)c(=O)c2cscc21
[3]
  Time: 1 h
[2]
  Delta SBP: -55 mmHg

## COc1ccccc1N1CCN(CCn2c(=O)c3cscc3n(C(C)=O)c2=O)CC1
[6]
  Time: 0.5 h
[7]
  Delta SBP: -44 mmHg

## O=c1[nH]c2cscc2c(=O)n1CCN1CCN(c2cccc(Cl)c2)CC1
[1]
  Time: 2 h
[2]
  Delta SBP: -20 mmHg

## Cc1ccccc1N1CCN(CCn2c(=O)[nH]c3sccc3c2=O)CC1
[3]
  Time: 0.5 h
[2]
  Delta SBP: -70 mmHg

## COc1ccccc1N1CCN(CCn2c(=O)[nH]c3ccsc3c2=O)CC1
[10]
  ED50: 2.1 µg/kg
[4]
  Delta SBP: -74 mmHg
[5]
  Time: 0.5 h
[11]
  ED50: 0.19 mg/kg
[12]
  DR20: 4 µg/kg

## COc1ccccc1N1CCN(CCn2c(=O)[nH]c3cscc3c2=O)CC1.Cl
[10]
  ED50: 1.7 µg/kg
[13]
  Time: 0.5 h
[14]
  Delta SBP: -83 mmHg
[11]
  ED50: 0.21 mg/kg
[12]
  DR20: 3 µg/kg

## COc1ccccc1N1CCN(CCn2c(=O)[nH]c3ccccc3c2=O)CC1
[10]
  ED50: 3.3 µg/kg
[4]
  Delta SBP: -54 mmHg
[15]
  Time: 0.5 h
[11]
  ED50: 0.54 mg/kg
[12]
  DR20: 10 µg/kg

## COc1ccccc1N1CCN(CCn2c(=O)c3cscc3n(C(=O)c3ccccc3)c2=O)CC1
[16]
  Time: 1 h
[17]
  Delta SBP: -68 mmHg

## COc1ccccc1N1CCN(CCn2c(=O)c3cscc3n(C(=O)C(C)C)c2=O)CC1
[16]
  Time: 0.5 h
[17]
  Delta SBP: -53 mmHg

## Cc1ccccc1N1CCN(CCn2c(=O)[nH]c3cscc3c2=O)CC1
[4]
  Delta SBP: -36 mmHg
[5]
  Time: 0.5 h

## CCOC(=O)n1c(=O)n(CCN2CCN(c3ccccc3OC)CC2)c(=O)c2sccc21
[6]
  Time: 0.5 h
[7]
  Delta SBP: -30 mmHg

## COc1ccccc1N1CCN(CCn2c(=O)c3sccc3n(C(C)=O)c2=O)CC1
[16]
  Time: 0.5 h
[17]
  Delta SBP: -58 mmHg

## COc1ccccc1N1CCN(CCn2c(=O)[nH]c3scc(C)c3c2=O)CC1.Cl.O
[3]
  Time: 0.5 h
[2]
  Delta SBP: -56 mmHg

## COc1cc2nc(N3CCN(C(=O)c4ccco4)CC3)nc(N)c2cc1OC [PRAZOSIN]
[4]
  Delta SBP: -60 mmHg
[15]
  Time: 0.5 h
[11]
  ED50: 0.22 mg/kg
[12]
  DR20: 300 µg/kg
[18]
  ED50: 0.0104 mg/kg

## COc1ccccc1N1CCN(CCn2c(=O)c3cscc3n(C)c2=O)CC1
[4]
  Delta SBP: -67 mmHg
[5]
  Time: 0.5 h

## COc1ccccc1N1CCN(CCn2c(=O)[nH]c3csc(C)c3c2=O)CC1.Cl
[4]
  Delta SBP: -66 mmHg
[5]
  Time: 1 h

## Cl.O=c1[nH]c2cscc2c(=O)n1CCN1CCN(c2ccccc2)CC1
[3]
  Time: 0.5 h
[2]
  Delta SBP: -76 mmHg

## CCOc1ccccc1N1CCN(CCn2c(=O)[nH]c3cscc3c2=O)CC1.Cl
[7]
  Delta SBP: -79 mmHg
[19]
  Time: 2 h

## COc1ccccc1N1CCN(CCn2c(=O)c3cscc3n(C(=O)c3ccc(Cl)cc3)c2=O)CC1
[16]
  Time: 1 h
[17]
  Delta SBP: -14 mmHg

## CCCCCC(=O)n1c(=O)n(CCN2CCN(c3ccccc3OC)CC2)c(=O)c2cscc21
[16]
  Time: 0.5 h
[17]
  Delta SBP: -42 mmHg

## COc1ccc(N2CCN(CCn3c(=O)[nH]c4ccsc4c3=O)CC2)cc1
[3]
  Time: 1 h
[2]
  Delta SBP: -68 mmHg

## COc1ccccc1N1CCN(CCn2c(=O)[nH]c3sccc3c2=O)CC1
[10]
  ED50: 15.4 µg/kg
[4]
  Delta SBP: -50 mmHg
[5]
  Time: 0.5 h
[11]
  ED50: 1 mg/kg
[12]
  DR20: 20 µg/kg

## COc1ccccc1N1CCN(CCCn2c(=O)[nH]c3cscc3c2=O)CC1
[3]
  Time: 1 h
[2]
  Delta SBP: -38 mmHg

## Cl.O=c1[nH]c2cscc2c(=O)n1CCN1CCN(c2ccc(F)cc2)CC1
[3]
  Time: 0.5 h
[2]
  Delta SBP: -68 mmHg

## C=CCn1c(=O)n(CCN2CCN(c3ccccc3OC)CC2)c(=O)c2cscc21
[3]
  Time: 1 h
[2]
  Delta SBP: -50 mmHg

## O=c1[nH]c2sccc2c(=O)n1CCN1CCN(c2ccccc2)CC1
[3]
  Time: 1 h
[2]
  Delta SBP: -45 mmHg

## O=c1[nH]c2cscc2c(=O)n1CCN1CCN(c2ccc(Cl)cc2)CC1
[3]
  Time: 0.5 h
[2]
  Delta SBP: -56 mmHg

## COc1ccccc1N1CCN(CCn2c(=O)c3cscc3n(C(=O)C(C)(C)C)c2=O)CC1
[16]
  Time: 0.5 h
[17]
  Delta SBP: -69 mmHg

## O=c1[nH]c2cscc2c(=O)n1CCN1CCN(c2ccccc2Cl)CC1
[4]
  Delta SBP: -51 mmHg
[5]
  Time: 0.5 h

## CCCCn1c(=O)n(CCN2CCN(c3ccccc3OC)CC2)c(=O)c2sccc21
[4]
  Delta SBP: -28 mmHg
[5]
  Time: 0.5 h

## COc1ccccc1N1CCN(CCn2c(=O)[nH]c3c(Cl)scc3c2=O)CC1
[7]
  Delta SBP: -75 mmHg
[19]
  Time: 0.5 h

## COc1ccccc1N1CCN(CCCn2c(=O)[nH]c3sccc3c2=O)CC1
[1]
  Time: 0.5 h
[2]
  Delta SBP: -68 mmHg

## COc1ccc(N2CCN(CCn3c(=O)[nH]c4cscc4c3=O)CC2)cc1
[3]
  Time: 0.5 h
[2]
  Delta SBP: -51 mmHg

## CCOC(=O)CCCCn1c(=O)n(CCN2CCN(c3ccccc3OC)CC2)c(=O)c2sccc21
[7]
  Delta SBP: -30 mmHg
[19]
  Time: 0.5 h

## C#CCn1c(=O)n(CCN2CCN(c3ccccc3OC)CC2)c(=O)c2cscc21
[1]
  Time: 1 h
[2]
  Delta SBP: -52 mmHg

## COc1cccc(N2CCN(CCn3c(=O)[nH]c4cscc4c3=O)CC2)c1
[8]
  Time: 0.5 h
[9]
  Delta SBP: -52 mmHg

## COc1cccc(N2CCN(CCn3c(=O)[nH]c4ccsc4c3=O)CC2)c1
[7]
  Delta SBP: -28 mmHg
[19]
  Time: 1 h

## O=c1[nH]c2ccsc2c(=O)n1CCN1CCN(c2ccccc2)CC1
[3]
  Time: 0.5 h
[2]
  Delta SBP: -48 mmHg

## O=c1[nH]c2ccsc2c(=O)n1CCN1CCN(c2ccccc2Cl)CC1
[4]
  Delta SBP: -30 mmHg
[5]
  Time: 0.5 h

Source: ChEMBL document CHEMBL1124204, “Thiophene systems. 9. Thienopyrimidinedione derivatives as potential antihypertensive agents” (1988)
